According to ChEMBL document CHEMBL2375314, “Mitochondrial-targeted protective properties of isolated diterpenoids from sideritis spp. in response to the deleterious changes induced by H2O2” (J Nat Prod, 2013):
Calls of active or inactive are those of the source. The calls are words filed in the database; no cut-off is given here.

Legend:
[1] = test system: U373 MG; test: Neuroprotective activity in human U373MG cells assessed as protection against H2O2-induced reduction in cellular ATP level at 5 to 10 uM incubated for 24 hrs prior to H2O2 challenge measured after 30 mins by HPLC analysis; format: functional, cell-based; settings: U-373MG ATCC
Procedure, shortened: (§1)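 After 24 h at 5 or 10 μM, with or without H2O2 for 30 min (0.1 mM PC12; 1 mM U373-MG), cells extracted in 0.6 M HClO4/25 mM EDTA and neutralized with KOH/Tris. Reversed-phase C18 HPLC, isocratic 100 mM KH2PO4 (pH 6.5)/1% methanol at 1 mL/min, UV at 254 nm. Quantified against an ATP standard curve (0.25–5 μM), normalized to protein, as % of control; mean ± SD, n = 9.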

[2] = test system: U373 MG; test: Neuroprotective activity in human U373MG cells assessed as reduction of H2O2-induced mitochondrial calcium level at 10 uM incubated for 24 hrs prior to H2O2 challenge measured after 30 mins by Rhod-2 staining-based fluorocytometric analysis (reference value: 1.5 +/- 0.02 nM); format: functional, U-373MG ATCC
Procedure, shortened: (§2)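 24 h exposure at 5 or 10 μM, optionally followed by 30 min H2O2 (0.1 mM PC12, 1 mM U373-MG). Cells loaded with Rhod-2/AM in Krebs normal-calcium medium for 40 min at 37 °C in the dark, then 30 min for ester hydrolysis. Fluorescence at ex 552/em 581 nm for 4 min, then 15 min after A23187 (5 μM). Ratio of post-ionophore maximum to basal, relative to control; mean ± SD, n = 9.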

[3] = test system: U373 MG; test: Neuroprotective activity in human U373MG cells assessed as reduction of H2O2-induced mitochondrial calcium level at 5 uM incubated for 24 hrs prior to H2O2 challenge measured after 30 mins by Rhod-2 staining-based fluorocytometric analysis (reference value: 1.5 +/- 0.02 nM); format: functional, U-373MG ATCC; procedure, shortened: as §2
[4] = test system: PC-12; test: Neurotoxicity in rat PC12 cells assessed as change in cytosolic calcium level at 5 uM after 24 hrs by indo-1/AM staining-based fluorocytometric analysis (reference value: 51.3 +/- 11.3 nM); format: toxicity, cell-based; settings: pc-12, 24 h
[5] = test system: PC-12; test: Neurotoxicity in rat PC12 cells assessed as change in mitochondrial calcium level at 5 uM after 24 hrs by Rhod-2 staining-based fluorocytometric analysis (reference value: 1 +/- 0.02 nM); format: toxicity, cell-based; settings: pc-12, 24 h; procedure, shortened: as §2
[6] = Neurotoxicity in human U373MG cells assessed as change in cytosolic calcium level at 5 uM after 24 hrs by indo-1/AM staining-based fluorocytometric analysis (reference value: 91.1 +/- 12.5 nM); format: toxicity, cell-based; settings: u-373mg atcc
[7] = test system: PC-12; test: Neurotoxicity in rat PC12 cells assessed as caspase-3 activation at 5 to 10 uM after 24 hrs by fluorometric analysis in presence of Ac-DEVD-AMC; format: toxicity, cell-based; settings: pc-12, 24 h
Procedure, shortened: (§3)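 Cells held 24 h with 5 or 10 μM, H2O2 then applied for 30 min in challenge arms (0.1 mM PC12, 1 mM U373-MG). Total cell extract (20 μg) incubated with Ac-DEVD-AMC (20 μM) for 1 h at 37 °C. Released AMC read at ex 360/em 460 nm. Expressed as % of control; mean ± SD, n = 9.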

[8] = test system: PC-12; test: Neurotoxicity in rat PC12 cells assessed as change in mitochondrial membrane potential at 5 to 10 uM after 24 hrs by TMRM staining-based fluorocytometric analysis relative to control; format: toxicity, cell-based; settings: pc-12, 24 h
Procedure, shortened: (§4)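 Cells given 5 or 10 μM for 24 h, then H2O2 for 30 min (0.1 mM PC12, 1 mM U373-MG) where challenged. Loaded in Krebs medium with 150 nM TMRM; fluorescence at ex 549/em 573 nm read for 45 min at 37 °C. FCCP (6 μM) plus oligomycin (0.25 μg/mL) then added for maximal depolarization and read 15 min. Value from maximal minus basal fluorescence, as % of control; mean ± SD, n = 9.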

[9] = Neurotoxicity in human U373MG cells assessed as change in mitochondrial calcium level at 10 uM after 24 hrs by Rhod-2 staining-based fluorocytometric analysis (reference value: 1 +/- 0.03 nM); format: toxicity, cell-based; settings: u-373mg atcc; procedure, shortened: as §2
[10] = test system: PC-12; test: Neuroprotective activity in rat PC12 cells assessed as protection against H2O2-induced reduction in mitochondrial membrane potential at 5 to 10 uM incubated for 24 hrs prior to H2O2 challenge measured after 30 mins by TMRM staining-based fluorocytometric analysis relative to control; format: functional, cell-based; procedure, shortened: as §4
[11] = test system: PC-12; test: Neuroprotective activity in rat PC12 cells assessed as reduction of H2O2-induced mitochondrial calcium level at 5 uM incubated for 24 hrs prior to H2O2 challenge measured after 30 mins by Rhod-2 staining-based fluorocytometric analysis (reference value: 1.7 +/- 0.01 nM); format: functional; procedure, shortened: as §2
[12] = test system: PC-12; test: Neuroprotective activity in rat PC12 cells assessed as protection against H2O2-induced reduction in cellular ATP level at 5 to 10 uM incubated for 24 hrs prior to H2O2 challenge measured after 30 mins by HPLC analysis; format: functional, cell-based; procedure, shortened: as §1
[13] = test system: U373 MG; test: Neuroprotective activity in human U373MG cells assessed as inhibition of H2O2-induced caspase-3 activity at 5 to 10 uM incubated for 24 hrs prior to H2O2 challenge measured after 30 mins by fluorometric analysis in presence of Ac-DEVD-AMC; format: functional, cell-based; settings: U-373MG ATCC; procedure, shortened: as §3
[14] = test system: PC-12; test: Neurotoxicity in rat PC12 cells assessed as change in cytosolic calcium level at 10 uM after 24 hrs by indo-1/AM staining-based fluorocytometric analysis (reference value: 51.3 +/- 11.3 nM); format: toxicity, cell-based; settings: pc-12, 24 h
[15] = test system: PC-12; test: Neuroprotective activity in rat PC12 cells assessed as decrease in H2O2-induced cytosolic calcium level at 10 uM incubated for 24 hrs prior to H2O2 challenge measured after 30 mins by indo-1/AM staining-based fluorocytometric analysis (reference value: 395.9 +/- 15.9 nM); format: functional
[16] = test system: U373 MG; test: Neuroprotective activity in human U373MG cells assessed as decrease in H2O2-induced cytosolic calcium level at 10 uM incubated for 24 hrs prior to H2O2 challenge measured after 30 mins by indo-1/AM staining-based fluorocytometric analysis (reference value: 482.7 +/- 14.5 nM); format: functional, U-373MG ATCC
[17] = test system: PC-12; test: Neuroprotective activity in rat PC12 cells assessed as inhibition of H2O2-induced caspase-3 activity at 5 to 10 uM incubated for 24 hrs prior to H2O2 challenge measured after 30 mins by fluorometric analysis in presence of Ac-DEVD-AMC; format: functional, cell-based; procedure, shortened: as §3
[18] = test system: PC-12; test: Neuroprotective activity in rat PC12 cells assessed as reduction of H2O2-induced mitochondrial calcium level at 10 uM incubated for 24 hrs prior to H2O2 challenge measured after 30 mins by Rhod-2 staining-based fluorocytometric analysis (reference value: 1.7 +/- 0.01 nM); format: functional; procedure, shortened: as §2
[19] = Neurotoxicity in human U373MG cells assessed as effect on cellular ATP level at 5 to 10 uM after 24 hrs by HPLC analysis; format: toxicity, cell-based; settings: u-373mg atcc; procedure, shortened: as §1
[20] = Neurotoxicity in human U373MG cells assessed as change in cytosolic calcium level at 10 uM after 24 hrs by indo-1/AM staining-based fluorocytometric analysis (reference value: 91.1 +/- 12.5 nM); format: toxicity, cell-based; settings: u-373mg atcc
[21] = test system: PC-12; test: Neurotoxicity in rat PC12 cells assessed as effect on cellular ATP level at 5 to 10 uM after 24 hrs by HPLC analysis; format: toxicity, cell-based; settings: pc-12, 24 h; procedure, shortened: as §1
[22] = test system: U373 MG; test: Neuroprotective activity in human U373MG cells assessed as decrease in H2O2-induced cytosolic calcium level at 5 uM incubated for 24 hrs prior to H2O2 challenge measured after 30 mins by indo-1/AM staining-based fluorocytometric analysis (reference value: 482.7 +/- 14.5 nM); format: functional, U-373MG ATCC
[23] = test system: U373 MG; test: Neuroprotective activity in human U373MG cells assessed as protection against H2O2-induced reduction in mitochondrial membrane potential at 5 to 10 uM incubated for 24 hrs prior to H2O2 challenge measured after 30 mins by TMRM staining-based fluorocytometric analysis relative to control; format: functional, cell-based; settings: U-373MG ATCC; procedure, shortened: as §4
[24] = Neurotoxicity in human U373MG cells assessed as change in mitochondrial membrane potential at 5 to 10 uM after 24 hrs by TMRM staining-based fluorocytometric analysis relative to control; format: toxicity, cell-based; settings: u-373mg atcc; procedure, shortened: as §4
[25] = Neurotoxicity in human U373MG cells assessed as caspase-3 activation at 5 to 10 uM after 24 hrs by fluorometric analysis in presence of Ac-DEVD-AMC; format: toxicity, cell-based; settings: u-373mg atcc; procedure, shortened: as §3
[26] = test system: PC-12; test: Neuroprotective activity in rat PC12 cells assessed as decrease in H2O2-induced cytosolic calcium level at 5 uM incubated for 24 hrs prior to H2O2 challenge measured after 30 mins by indo-1/AM staining-based fluorocytometric analysis (reference value: 395.9 +/- 15.9 nM); format: functional
[27] = test system: PC-12; test: Neurotoxicity in rat PC12 cells assessed as change in mitochondrial calcium level at 10 uM after 24 hrs by Rhod-2 staining-based fluorocytometric analysis (reference value: 1 +/- 0.02 nM); format: toxicity, cell-based; settings: pc-12, 24 h; procedure, shortened: as §2
[28] = Neurotoxicity in human U373MG cells assessed as change in mitochondrial calcium level at 5 uM after 24 hrs by Rhod-2 staining-based fluorocytometric analysis (reference value: 1 +/- 0.03 nM); format: toxicity, cell-based; settings: u-373mg atcc; procedure, shortened: as §2

C=CC(=C)CC[C@H]1[C@]2(C)CCC[C@](C)(CO)[C@H]2[C@H](O)C[C@]1(C)O [ANDALUSOL]
Activity [1]: Active | Activity [2]: 1.09 nM | Activity [3]: 1.15 nM | Activity [4]: 56.5 nM | Activity [5]: 1.05 nM | Activity [6]: 92.2 nM | Activity [7]: Non-toxic | Activity [8]: Non-toxic | Activity [9]: 0.99 nM | Activity [10]: Active | Activity [11]: 1.3 nM | Activity [12]: Active | Activity [13]: Active | Activity [14]: 56.8 nM | Activity [15]: 174.8 nM | Activity [16]: 166.2 nM | Activity [17]: Active | Activity [18]: 1.2 nM | Activity [19]: Non-toxic | Activity [20]: 98 nM | Activity [21]: Non-toxic | Activity [22]: 189.6 nM | Activity [23]: Active | Activity [24]: Non-toxic | Activity [25]: Non-toxic | Activity [26]: 185.8 nM | Activity [27]: 1.09 nM | Activity [28]: 0.97 nM

CC1(C)CCC[C@]2(C)[C@@H]1C[C@H](O)[C@@]13C=C[C@@](CO)(C1)[C@H](O)C[C@@H]23 [CONCHITRIOL]
Activity [2]: 1.45 nM | Activity [3]: 1.48 nM | Activity [4]: 53.5 nM | Activity [5]: 1.08 nM | Activity [6]: 93.2 nM | Activity [7]: Non-toxic | Activity [8]: Non-toxic | Activity [9]: 0.97 nM | Activity [10]: Active | Activity [11]: 1.4 nM | Activity [12]: Active | Activity [14]: 60.6 nM | Activity [15]: 192.6 nM | Activity [16]: 430.9 nM | Activity [17]: Active | Activity [18]: 1.3 nM | Activity [19]: Non-toxic | Activity [20]: 98 nM | Activity [21]: Non-toxic | Activity [22]: 479.6 nM | Activity [24]: Non-toxic | Activity [25]: Non-toxic | Activity [26]: 188.8 nM | Activity [27]: 1.05 nM | Activity [28]: 0.99 nM

CC1(C)CCC[C@H]2C1=CC[C@H]1C[C@@](C)([C@@H](O)CO)C[C@@H](O)[C@@]12C [LAGASCATRIOL]
Activity [1]: Active | Activity [2]: 1.17 nM | Activity [3]: 1.22 nM | Activity [4]: 63.5 nM | Activity [5]: 0.9 nM | Activity [6]: 102.1 nM | Activity [7]: Non-toxic | Activity [8]: Non-toxic | Activity [9]: 1.05 nM | Activity [10]: Active | Activity [11]: 1.4 nM | Activity [12]: Active | Activity [13]: Active | Activity [14]: 51.4 nM | Activity [15]: 187.7 nM | Activity [16]: 208.5 nM | Activity [17]: Active | Activity [18]: 1.5 nM | Activity [19]: Non-toxic | Activity [20]: 98.1 nM | Activity [21]: Non-toxic | Activity [22]: 222.5 nM | Activity [23]: Active | Activity [24]: Non-toxic | Activity [25]: Non-toxic | Activity [26]: 202.5 nM | Activity [27]: 0.98 nM | Activity [28]: 1.02 nM
